High-throughput results from PubChem BioAssay.
GASC1 inh = blocks human GASC-1 (KDM4C) demethylase activity; Q9H3R0; GST-KDM4C 2-372, H3K9me3 peptide, LANCE TR-FRET; inhibition, % at 12.5 µM; 96,000 compounds, 0.15% hits; AID 720574;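 active = mean replicate inhibition above about 25%, with at least 55% of replicates also reaching it, limit read from the data, passing the limit was not always enough; inconclusive = only one of those two conditions met; inactive = neither condition met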
Target sequence (Q9H3R0 2-372 limits assumed): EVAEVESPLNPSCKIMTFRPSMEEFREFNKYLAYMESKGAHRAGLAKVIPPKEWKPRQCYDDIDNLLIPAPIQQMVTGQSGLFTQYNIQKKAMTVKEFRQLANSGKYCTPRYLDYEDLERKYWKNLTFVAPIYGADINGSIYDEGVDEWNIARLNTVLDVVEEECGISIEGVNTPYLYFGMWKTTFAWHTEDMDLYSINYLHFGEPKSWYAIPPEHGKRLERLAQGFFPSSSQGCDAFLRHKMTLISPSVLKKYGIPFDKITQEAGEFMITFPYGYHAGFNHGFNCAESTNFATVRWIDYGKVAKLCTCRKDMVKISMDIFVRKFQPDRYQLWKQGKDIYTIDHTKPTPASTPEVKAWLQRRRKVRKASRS
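Material: GST-tagged GASC-1 (JMJD2C) catalytic fragment, aa 2-372. Input: enzyme final amount 10 nM. Medium: HEPES buffer, pH 7.5, plus ascorbate. Reagent: H3K9me3 peptide substrate, Fe(II), 2-oxoglutarate. Doses: single dose. Times: reaction 30 min RT, detection step 1 h RT. Measured by: LANCE TR-FRET. Evaluation: Fall in 671/618 emission ratio as inhibition.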
IDH1 R132H inh = IDH1 R132H (human) inhibition. inhibition, % at 10 µM. 70,000 compounds, 0.18% hits. O75874. IDH1 R132H reductase, diaphorase/resazurin fluorescence, 60 min; in the data active = inhibition above about 34%; inconclusive = no clear call, values can overlap the other calls; inactive = below about 11%
Target sequence (O75874 whole entry R132H): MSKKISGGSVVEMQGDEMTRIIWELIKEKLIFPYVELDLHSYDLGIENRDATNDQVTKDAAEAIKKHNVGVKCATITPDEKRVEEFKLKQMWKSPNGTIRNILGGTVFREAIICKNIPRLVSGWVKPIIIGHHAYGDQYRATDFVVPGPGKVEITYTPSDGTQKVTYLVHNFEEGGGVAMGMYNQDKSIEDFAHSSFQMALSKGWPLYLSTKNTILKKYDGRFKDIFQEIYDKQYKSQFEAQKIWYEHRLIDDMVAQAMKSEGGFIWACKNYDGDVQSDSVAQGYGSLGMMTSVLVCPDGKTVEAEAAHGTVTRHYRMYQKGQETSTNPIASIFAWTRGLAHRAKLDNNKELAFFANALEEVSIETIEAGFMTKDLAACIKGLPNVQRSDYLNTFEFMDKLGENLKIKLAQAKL
T cruzi growth-1 = T. cruzi proliferation inhibition; T. cruzi beta-gal in NIH3T3, GalScreen luminescence, 90 h; inhibition, % at 8.34 µM; 77,000 compounds, 5.9% hits; AID 624255;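 active = mean inhibition above about 93%, with at least 55% of replicates each passing it, limit read from the data, passing the limit was not always enough; inconclusive = only one of those two conditions holds; inactive = neither condition holds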
T cruzi growth-2 = blocks T. cruzi growth in NIH3T3 host cells; shares compounds with T cruzi growth-1; T. cruzi beta-gal in NIH3T3, GalScreen luminescence, 90 h; inhibition, % at 8.35 µM; 5,600 compounds, 72% hits;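 active = mean replicate inhibition above about 95% and at least 55% of replicates individually reaching it, limit read from the data; inconclusive = only one of the two criteria is met; inactive = neither criterion is met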
T cruzi growth-3 = inhibitors of T. cruzi proliferation; inhibition, % at 2.09 µM; 5,600 compounds, 21% hits; T. cruzi beta-gal in NIH3T3, GalScreen luminescence, 90 h; shares compounds with T cruzi growth-1;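 active = mean inhibition above about 95%, with at least 55% of replicates also reaching it, limit read from the data; inconclusive = meets just one of the two conditions; inactive = meets neither condition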
3T3 cytotox = NIH/3T3 (mouse) viability loss; shares compounds with T cruzi growth-1; NIH/3T3 viability, CellTiter-Glo ATP luminescence, 90 h; AID 651742; 5,600 compounds, 14% hits; cytotoxicity (signal decrease), % at 8.35 µM;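 active = mean signal decrease across replicates above about 35% based on untreated-well scatter, with enough replicates individually passing, limit read from the data; inconclusive = no rule stated though some were filed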
NIH3T3 tox 2 = NIH/3T3 (mouse) viability loss; inhibition, % at 24.9 µM; shares compounds with T cruzi growth-1; NIH/3T3 viability, CellTiter-Glo ATP luminescence, 90 h; AID 651744; 5,600 compounds, 56% hits;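 active = mean loss of cell viability signal at or above a set limit, and enough replicates individually reaching it; inconclusive = meets only the mean limit or only the replicate share; inactive = meets neither condition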
Each line names hits and unclear results; the compound was inactive in the other large screens (follow-up assays come after a bar, where shown). Many of the other results were omitted from the sample, so hits are more common in it than they were.

COCC(=O)N1CC[C@H]2[C@@H]1c1cc(-c3ccccc3)ccc1N(C)[C@H]2CO	none (no result: IDH1 R132H inh)
CO[C@H](CN(C)S(=O)(=O)c1ccc(F)cc1)[C@H](C)CN([C@@H](C)CO)S(=O)(=O)c1cccc(Cl)c1	none
CC(C)NC(=O)N1CCCCN2[C@H](CO)[C@H](c3ccc(C#Cc4ccccc4)cc3)[C@@H]2C1	T cruzi growth-1 115 (no result: IDH1 R132H inh) | T cruzi growth-2 109 | T cruzi growth-3 inactive | 3T3 cytotox 42 | NIH3T3 tox 2 62
CS(=O)(=O)N(CC(=O)Nc1cccc2ccccc12)c1ccc(F)c(Cl)c1	none (no result: GASC1 inh, T cruzi growth-1)
C[C@H](CO)N1C[C@H](C)[C@@H](CN(C)Cc2ccccc2)Oc2cc(C#CCN(C)C)ccc2S1(=O)=O	none
O=C(N[C@H]1C=C[C@@H](CC(=O)N2CCN(c3ccccc3)CC2)O[C@H]1CO)c1ccncc1	none
C[C@H]1CN([C@@H](C)CO)S(=O)(=O)c2ccc(-c3ccncc3)cc2O[C@@H]1CN(C)Cc1ccc(Oc2ccccc2)cc1	T cruzi growth-1 inconclusive | T cruzi growth-2 inactive | T cruzi growth-3 106.6 | 3T3 cytotox 85.7 | NIH3T3 tox 2 102.5
CN(C)c1ccc2c(c1)[C@@H]1C[C@@H](CC(=O)NCc3ccccc3)O[C@H](CO)[C@@H]1O2	none
N#Cc1ccc(-c2ccc(OC(=O)CS(=O)c3ccc(C(F)(F)F)cc3[N+](=O)[O-])cc2)cc1 (configuration not stated)	none (no result: GASC1 inh, T cruzi growth-1)
Cc1ccccc1S(=O)(=O)NCC[C@H]1CC[C@@H](NC(=O)C2CCCCC2)[C@@H](CO)O1	none
C[C@@H]1CN([C@@H](C)CO)S(=O)(=O)c2ccc(C3=CCCC3)cc2O[C@@H]1CN(C)Cc1ccccc1	T cruzi growth-1 107 | T cruzi growth-2 inconclusive | T cruzi growth-3 inactive | 3T3 cytotox inactive | NIH3T3 tox 2 106
CCCNC(=O)N(C)C[C@H]1Oc2ncc(C#C[C@@H](C)O)cc2C(=O)N([C@@H](C)CO)C[C@H]1C	none (no result: IDH1 R132H inh)
C[C@H]1CN([C@@H](C)CO)C(=O)c2cccc(NC(=O)Nc3ccc(F)cc3)c2O[C@H]1CN(C)Cc1ccc(C(F)(F)F)cc1	none
COc1cccc(S(=O)(=O)N[C@H]2C=C[C@H](CC(=O)NCc3ccncc3)O[C@@H]2CO)c1	none
CCCC(=O)Nc1ccc2c(c1)C(=O)N(C)[C@H]1CC[C@H](CC(=O)NCc3ccccc3F)O[C@@H]1CO2	none (no result: IDH1 R132H inh)
CNC[C@@H]1Oc2ccc(NC(=O)Nc3ccccc3)cc2C(=O)N([C@@H](C)CO)C[C@@H]1C	none
CO[C@H]1CN(C)C(=O)c2cc(NC(=O)CC(F)(F)F)ccc2OC[C@H](C)N(C(=O)C2CC2)C[C@@H]1C	none (no result: IDH1 R132H inh, T cruzi growth-1)
OC[C@H]1[C@H](c2ccc(C#Cc3ccccc3)cc2)[C@@H]2CN(Cc3cncnc3)CCCCN12	T cruzi growth-1 104.1 (no result: IDH1 R132H inh) | T cruzi growth-2 107.1 | T cruzi growth-3 inactive | 3T3 cytotox 44.5 | NIH3T3 tox 2 104.7
C[C@H](CO)N1C[C@H](C)[C@@H](CN(C)Cc2ccc(C(F)(F)F)cc2)OCCCC[C@H](C)Oc2ccc(N(C)C)cc2C1=O	T cruzi growth-1 108.5 | T cruzi growth-2 110.9 | T cruzi growth-3 inactive | 3T3 cytotox inactive | NIH3T3 tox 2 96.7
COc1ccc(C#Cc2ccc([C@H]3[C@H](CO)N4CCCCN(C(=O)Nc5ccccc5)C[C@@H]34)cc2)cc1	none (no result: IDH1 R132H inh)
Cc1ccc(S(=O)(=O)N(C)C[C@H]2OCCCC[C@H](C)Oc3ccc(NS(=O)(=O)c4ccccc4)cc3C(=O)N([C@@H](C)CO)C[C@@H]2C)cc1	T cruzi growth-1 122.3 (no result: IDH1 R132H inh) | T cruzi growth-2 105.3 | T cruzi growth-3 inactive | 3T3 cytotox inactive | NIH3T3 tox 2 inactive
C[C@@H]1CN([C@@H](C)CO)S(=O)(=O)c2ccc(C3=CCCCC3)cc2O[C@H]1CN(C)Cc1ccccc1F	none (no result: IDH1 R132H inh, T cruzi growth-1)
O=C(Nc1cc(F)ccc1F)N1CCCCN2[C@H](CO)[C@@H](c3ccc(-c4ccccc4)cc3)[C@H]2C1	none (no result: IDH1 R132H inh)
Cc1noc(C)c1S(=O)(=O)N(C)C[C@@H]1OCCCC[C@@H](C)Oc2ccc(NS(=O)(=O)c3ccccc3)cc2C(=O)N([C@H](C)CO)C[C@H]1C	none
C[C@H](CO)N1C[C@H](C)[C@@H](CN(C)C(=O)Nc2cccc3ccccc23)Oc2c(NC(=O)C3CC3)cccc2C1=O	none
O=C(Nc1ccccc1)N1CCCCN2[C@H](CO)[C@H](c3ccc(C#Cc4ccccc4)cc3)[C@@H]2C1	none (no result: IDH1 R132H inh)
COc1ccc(NC(=O)N2CCCCN3[C@H](CO)[C@@H](c4ccc(C#Cc5ccccc5)cc4)[C@@H]3C2)cc1	T cruzi growth-1 112 (no result: GASC1 inh, IDH1 R132H inh) | T cruzi growth-2 inactive | T cruzi growth-3 inactive | 3T3 cytotox 37 | NIH3T3 tox 2 104
CO[C@H](CN(C)C(=O)Nc1ccc(C(F)(F)F)cc1)[C@H](C)CN(Cc1ccccc1Cl)[C@H](C)CO	T cruzi growth-1 105 | T cruzi growth-2 110 | T cruzi growth-3 inactive | 3T3 cytotox 46 | NIH3T3 tox 2 105
C[C@H](CO)N1C[C@H](C)[C@H](CN(C)S(=O)(=O)c2cn(C)cn2)Oc2ncc(C#CCN(C)C)cc2C1=O	none
C[C@@H](O)C#Cc1ccc([C@@H]2[C@@H](CO)N3CCCCN(S(=O)(=O)c4ccccc4)C[C@@H]23)cc1	T cruzi growth-1 117 (no result: IDH1 R132H inh) | T cruzi growth-2 inactive | T cruzi growth-3 inactive | 3T3 cytotox inactive | NIH3T3 tox 2 26
Cc1ccc(S(=O)(=O)N(C)C[C@H]2OCCCC[C@@H](C)Oc3ccc(NC(=O)c4ccccc4)cc3C(=O)N([C@@H](C)CO)C[C@H]2C)cc1	none (no result: IDH1 R132H inh)
C[C@H](CO)N1C[C@H](C)[C@H](CN(C)Cc2ccc(C(F)(F)F)cc2)Oc2c(NS(=O)(=O)c3cn(C)cn3)cccc2C1=O	none
